Hits are enriched below; roughly 2.6% of the tested compounds scored in any of these assays.
SKN-1 inh = suppressors of acrylamide-induced Pgst-4::GFP reporter in worms, primary screen, SKN-1 inhibitor project, whole organism, uHTS, GFP/RFP fluorescence ratio, strain VP596 | C. elegans VP596 Pgst-4::GFP/RFP ratio, 24 h | hit rate 0.49% among 360,000 | inhibition, % at 21.8 µM;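 active = interference check ratio from 0.5 to 1.5 plus GFP to RFP signal ratio inhibition reaching or exceeding a fixed threshold, cut at about 30% in these data, passing the limit was not always enough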
Myeloid diff 2 = induction of myeloid progenitor differentiation, primary screen, cell-based, flow cytometry, MLPCN library; hit rate 1% among 360,000; calls only at 10 µM; AID 624256, 2012; ER-HoxA9 myeloid progenitors, lysozyme-GFP differentiation;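 active = normalized GFP-positive differentiation at or above the plate's own cutoff, the solvent-only control mean plus 3 SD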;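 also: cells exposed to compound for four days before flow analysis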
Rce1 inh = yeast Rce1p protease inhibitors, primary screen, biochemical, fluorescence, cell-free homogeneous; yeast membranes, quenched prenylated peptide cleavage fluorescence; calls only; hit rate 0.27% among 290,000; CAAX prenyl protease 2 (Saccharomyces cerevisiae (strain ATCC 204508 / S288c)), Q03530;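 active = fall in fluorescence gain of 50% or more versus controls, with final raw signal at or below 3038400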
Target sequence (Q03530 whole entry, looked up): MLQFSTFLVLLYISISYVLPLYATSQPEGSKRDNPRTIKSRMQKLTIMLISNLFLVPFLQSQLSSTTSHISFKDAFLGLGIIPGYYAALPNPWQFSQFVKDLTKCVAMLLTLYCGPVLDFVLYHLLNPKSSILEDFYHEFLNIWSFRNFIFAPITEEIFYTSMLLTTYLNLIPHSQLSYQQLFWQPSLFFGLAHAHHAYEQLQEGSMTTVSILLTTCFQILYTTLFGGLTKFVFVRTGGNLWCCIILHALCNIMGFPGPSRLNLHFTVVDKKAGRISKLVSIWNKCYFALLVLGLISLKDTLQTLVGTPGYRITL
Rin1 Abl inh = inhibitors of Rin1-Abl protein binding, primary screen, biochemical, TR-FRET; hit rate 0.4% among 360,000; AID 588664, 2011; inhibition, % at 7.35 µM; in the data active = inhibition above about 5%, passing the limit was not always enough
T cell HTS = modulators of CD8 T cell-vesicle binding, primary screen, mouse 2C CD8+ T cells, flow cytometry. 2C CD8+ T cell-vesicle binding; hits give low values. response (vesicle binding), % at 7 µM. hit rate 0.068% among 330,000;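 active = response, share of CD8 T cells binding vesicles, and their 90th percentile fluorescence all below set limits, cut at about 80% in these data, passing the limit was not always enough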;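 also: values below 100% mean blocked vesicle binding to the CD8+ T cells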
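incubation = binding step 1.5 h, 37 °C, antibody labelling 20 min, ice | test system = 2C mouse CD8+ T cells | read-out basis = percent CD8+ FL2 mean versus row control | controls = Peptide-free naked vesicles (low) and QL9 vesicles with 0.7% DMSO vehicle (high) | detection = flow cytometry of vesicle-bound cells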
GRK2 inh = compounds blocking aptamer binding on GRK2 – biochemical, human GRK2, bead flow cytometry, HTS, primary screen; Beta-adrenergic receptor kinase 1 (Homo sapiens), P25098; FAM-aptamer displacement from GRK2; inhibition of aptamer binding, % at 10 µM; hit rate 0.59% among 330,000; AID 488847, 2010;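 active = inhibition of aptamer binding above 40%, roughly 3 SD of noise, on plates passing a quality check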;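 also: median bead fluorescence of bound FAM aptamer so fluorescent compounds give negative values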
Myeloid diff = inducers of myeloid progenitor differentiation, confirmation, cell-based, GFP/Mac1 flow cytometry, cherry pick 01 | shares compounds with Myeloid diff 2 | ER-HoxA9 myeloid progenitors, GFP/Mac1 double-positive flow | calls only | hit rate 2% among 2,300 | AID 651706, 2012;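 active = share of green or green-and-red cells above 9 and 9% in run 1 or 4 and 3% in run 2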
GFP autofluor = flagged as fluorescent in myeloid differentiation counter-screen | shares compounds with Myeloid diff 2 | ER-HoxA9 myeloid progenitors, no estrogen, GFP autofluorescence flow cytometry; vehicle wells 0%, positive control 100% | fluorescence response, % (test concentration not listed) | hit rate 7.4% among 2,300 | AID 651707;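 active = over 5% cells positive for green fluorescent reporter, or over 2% positive for both it and APC stain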
Each line names hits and unclear results; the compound was inactive in the other large screens (follow-up assays come after a bar, where shown).

C[C@H](CO)N1C[C@H](C)[C@@H](CN(C)S(=O)(=O)c2ccc(F)cc2)Oc2ccc(NC(=O)C3CCCCC3)cc2C1=O	none (no result: Rce1 inh) | Myeloid diff inactive | GFP autofluor inactive
O=C(c1ccccc1Cl)N1CCN(C(=O)C2CCCO2)CC1 (centres undefined)	none (no result: Rce1 inh, T cell HTS, GRK2 inh)
CCN(CC)c1ccc(N=C2C(=O)Nc3ccccc32)cc1	none (no result: T cell HTS) | Myeloid diff inactive | GFP autofluor 3.7
COc1cccc(NC(=O)CN(C)C(=O)CNC(=O)c2ccc(Oc3ccccc3)cc2)c1	none
COC(=O)C1CN(C(=O)COc2ccc(C)cc2)c2ccccc2O1 (centres undefined)	none
Cc1ccc(Cn2nnc3c(=O)[nH]c(C4CCN(C(=O)Cc5cccs5)CC4)nc32)cc1	none
CCN(C)C1CN(Cc2cn(Cc3cccc(Cl)c3)nn2)S(=O)(=O)C1 (centres undefined)	none (no result: Rce1 inh, Rin1 Abl inh, T cell HTS, GRK2 inh)
CCS(=O)(=O)c1nc(S(=O)(=O)c2ccc(Cl)cc2)c(N2CCOCC2)s1	none | Myeloid diff inactive | GFP autofluor inactive
O=c1[nH]c(-c2ccccc2)nnc1-c1ccccc1	none
CC(=O)Nc1cc(-c2ccc(CO)cc2)cn2c(-c3ccc(F)c(Cl)c3)cnc12	Myeloid diff 2 active (no result: Rce1 inh, T cell HTS, GRK2 inh) | Myeloid diff inactive | GFP autofluor inactive
Clc1ccc2c(c1)c1ccccc1n2CN1CCOCC1	none
CCN(C(=O)COC(=O)C1CCN(S(=O)(=O)c2ccc3c(c2)OCCO3)CC1)C1CCCCC1	none
COc1ccc2nc(N3C(=O)/C(=C/c4ccccc4)NC3=S)sc2c1	none | Myeloid diff inactive | GFP autofluor 7.0
COc1cccc2sc3ccc(NCc4ccc5c(c4)OCO5)cc3c(=O)c12	none
CC(C)C1C(=O)N(Cc2cn(CC3CCCCC3)nn2)CCS(=O)(=O)N1Cc1ccc(-c2ccc(F)cc2)cc1 (centres undefined)	none (no result: Rce1 inh, T cell HTS, GRK2 inh) | Myeloid diff inactive | GFP autofluor inactive
COc1cc(/C=C2\SC(=O)N(CC(=O)Nc3ccccc3F)C2=O)cc(Cl)c1O	none | Myeloid diff inactive | GFP autofluor inactive
CCCCOCCCNC(=O)N[C@H](C(=O)OC)C(C)C	Myeloid diff 2 active | Myeloid diff inactive | GFP autofluor inactive
CCC1CN(C(=O)N2CCC(C(=O)NCc3cccc(F)c3)CC2)c2ccccc2O1 (centres undefined)	none
Cc1c(C)c2ccc(OC(C)C(=O)NC3CC(C)(C)NC(C)(C)C3)cc2oc1=O (centres undefined)	none
O=C(CN1CCN(C(=O)CNC(=O)c2ccc(N3CCCC3=O)cc2)CC1)Nc1ccccc1Cl	none (no result: Rce1 inh)
CSc1nc(C)cc(C)c1C#N	Myeloid diff 2 active | Myeloid diff inactive | GFP autofluor inactive
O=C(NCCc1c[nH]c2ccccc12)c1ccc([N+](=O)[O-])o1	Myeloid diff 2 active (no result: Rce1 inh, T cell HTS, GRK2 inh) | Myeloid diff inactive | GFP autofluor inactive
Nc1nc2ccccc2cc1C(=O)NCCCCc1ccccc1	none (no result: Rce1 inh, Rin1 Abl inh, T cell HTS, GRK2 inh) | Myeloid diff inactive | GFP autofluor inactive
Cc1c(NC(=O)COc2ccc3ccccc3c2)c(=O)n(-c2ccccc2)n1C	none (no result: SKN-1 inh, Myeloid diff 2, Rin1 Abl inh)
CCOC(=O)c1cnc(SCc2nc(N)nc(Nc3ccc(C)cc3)n2)nc1N	none | Myeloid diff inactive | GFP autofluor inactive
CCCCn1c(N)c(N(CCC(C)C)C(=O)C2=NN(c3cc(C)ccc3C)C(=O)CC2)c(=O)[nH]c1=O	none
CCOc1ccc(-n2c(=S)sc3c(=O)[nH]c(SCC(=O)C(C)(C)C)nc32)cc1	none
O=C(O)CCC1(C(=O)O)OCCc2ccccc21 (centres undefined)	none | Myeloid diff inactive | GFP autofluor inactive
COc1ccc(/C=N/NC(=O)c2ccc(COc3cccc4cccnc34)cc2)cc1OC	none

Screening results deposited in PubChem BioAssay by several laboratories.
